Consider ten compounds from ChEMBL document CHEMBL2390868, “Design and synthesis of dimethylaminomethyl-substituted curcumin derivatives/analogues: potent antitumor and antioxidant activity, improved stability and aqueous solubility compared with curcumin” (Bioorg Med Chem Lett, 2013).

Structures are written as SMILES. pIC50: −log10 of the molar value.

In one series the test system is A549. As to the kind of experiment: Cytotoxicity against human A549 cells assessed as growth inhibition after 72 hrs by MTT assay. The class given is functional, cell-based. Conditions: A549, 72 h. A general note: Tetrazolium assays rely on reduction of a dye to a coloured formazan, in cell work by metabolically active cells.
Series [1] is described as follows: Stability of the compound in phosphate-buffered solution assessed as drug degradation under daylight condition at […] measured within 120 mins by UV-vis absorption spectroscopic analysis in presence of FBS. The class given is physicochemical. Conditions: buffer, 2 h. A digest of the protocol: (§1)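 Absorbance at 410 nm followed over time in phosphate-buffered solution (pH 7.4) under daylight, without or with 0.1% FBS; stability expressed as A/A0 relative to the 0 min reading.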

Series [2] in a line: Antioxidant activity assessed as galvinoxyl free radical scavenging activity. The class given is functional.
For series [3], the system named is Radical scavenging activity. Description: Antioxidant activity assessed as DPPH free radical scavenging activity at 2 uM relative to control. The class given is functional. (Loss of DPPH colour is used to gauge radical scavenging.)
The nature of series [4]: Antioxidant activity assessed as galvinoxyl free radical scavenging activity at 20 uM relative to control. Format: functional.
Series [5] can be described thus: Antioxidant activity assessed as galvinoxyl free radical scavenging activity at 1 uM relative to control. Format: functional.
The nature of series [6]: Antioxidant activity assessed as galvinoxyl free radical scavenging activity at 10 uM relative to control. Format: functional.
For series [7], the system named is HCT-116. As to the kind of experiment: Cytotoxicity against human HCT116 cells assessed as growth inhibition after 72 hrs by MTT assay. Conditions: HCT-116, 72 h. The class given is functional, cell-based.
For series [8], the system named is Radical scavenging activity. As to the kind of experiment: Antioxidant activity assessed as DPPH free radical scavenging activity at 100 uM relative to control. The class given is functional.
The test system of series [9] is HepG2. Description: Cytotoxicity against human HepG2 cells assessed as growth inhibition after 72 hrs by MTT assay. Format: functional, cell-based. The following applies: HepG2, 72 h.
Series [10] deals with Radical scavenging activity. As to the kind of experiment: Antioxidant activity assessed as DPPH free radical scavenging activity at 1 uM relative to control. Format: functional.
Series [11] deals with Radical scavenging activity. As to the kind of experiment: Antioxidant activity assessed as DPPH free radical scavenging activity at 10 uM relative to control. Format: functional.
Series [12] is described as follows: Antioxidant activity assessed as galvinoxyl free radical scavenging activity at 2 uM relative to control. Format: functional.
Series [13] in a line: Stability of the compound in phosphate-buffered solution assessed as drug degradation under daylight condition at […] measured within 120 mins by UV-vis absorption spectroscopic analysis in absence of FBS. The class given is physicochemical. The following applies: buffer, 2 h. A digest of the protocol:
as §1

In series [14] the test system is Radical scavenging activity. As to the kind of experiment: Antioxidant activity assessed as DPPH free radical scavenging activity at 20 uM relative to control. Format: functional.
A short description of series [15]: Antioxidant activity assessed as galvinoxyl free radical scavenging activity at 100 uM relative to control. Format: functional.
The next series has as its system SGC-7901. Description: Cytotoxicity against human SGC7901 cells assessed as growth inhibition after 72 hrs by MTT assay. The class given is functional, cell-based. The following applies: SGC-7901, 72 h.
The test system of series [16] is Radical scavenging activity. As to the kind of experiment: Antioxidant activity assessed as DPPH free radical scavenging activity. The class given is functional.
Series [17] has as its system HepG2. As to the kind of experiment: Cell cycle arrest in human HepG2 cells assessed as accumulation at G2/M phase at 30 uM after 12 hrs by propidium iodide staining-based FACS flow cytometric analysis (reference value: 33.98%). The class given is functional. A general note: Flow cytometry measures light scatter and fluorescence of single cells or particles in a stream.

The subject of series [18] is HepG2. Description: Cell cycle arrest in human HepG2 cells assessed as accumulation at S phase at 30 uM after 12 hrs by propidium iodide staining-based FACS flow cytometric analysis (reference value: 22.47%). Format: functional.
Series [19] relates to HCT-116. Description: Ratio of curcumin IC50 to compound IC50 for human HCT116 cells. The class given is functional.
In series [20] the test system is HepG2. Description: Ratio of curcumin IC50 to compound IC50 for human HepG2 cells. Format: functional.
Series [21] deals with HepG2. Description: Cell cycle arrest in human HepG2 cells assessed as accumulation at G0/G1 phase at 30 uM after 12 hrs by propidium iodide staining-based FACS flow cytometric analysis (reference value: 22.94%). The class given is functional.
Series [22] is described as follows: Aqueous solubility of the compound by UV-vis absorption spectroscopic analysis. Format: physicochemical.

What is called pIC50 is the IC50 on a negative log10 scale, so that one unit is a factor of ten. A word on the solubility: it is how much of the substance goes into solution per volume.

As to `COc1cc(/C=C2\CCC/C(=C\c3cc(CN(C)C)c(O)c(OC)c3)C2=O)cc(CN(C)C)c1O`, the pIC50 was 4.29 in the series with A549; 4.79 in series [2]; 4.18 in the series on HCT-116 [7]; 4.61 in the series with HepG2 [9]; 4.59 in the series with SGC-7901; 5.32 in [16]. Also, the Stability result in [1] and in [13] was “Stable” in each case. The Activity in [3] was found to be 40.1%; in [4], 52.9%; in series [5], 8.3%; in series [6] it was 38.9%; in [8] it was 86.3%; in series [10], 24.7%. Moreover, the Activity in series [11] was 55%; in series [12] it was 21.1%; in [14] it was 82.8%; in series [15], 58.9%.

Take `CN(C)Cc1cc(/C=C2\CC/C(=C\c3ccc(O)c(CN(C)C)c3)C2=O)ccc1O`: the pIC50 in the series with A549 is 4.11; in series [2], 4.35; in the series on HCT-116 [7], 3.85; in the series on HepG2 [9] it was 4.36; with SGC-7901 it was 4.24; in [16], 5.64. The Activity in series [3] is 54%; in series [4] it was 46.8%; in series [5] it was 3.8%; in series [6], 30.6%; in [8], 90.4%; in [10] it was 24.8%. The Activity in [11] was determined as 67.4%; in series [12], 13.3%; in series [14] it was 86.8%; in series [15] it was 71.8%.

`COc1cc(/C=C/C(=O)CC(=O)/C=C/c2ccc(O)c(CN(C)C)c2)ccc1O`: the pIC50 was 4.69 with A549; 4.18 in series [2]; 5.43 in the series with HCT-116 [7]; 5.28 in the series with HepG2 [9]; 4.63 in the series on SGC-7901; 4.73 in series [16]. The Stability entry in series [1] and in series [13] was “Unstable” in each case. Further, the Activity in [3] is 5%; in the series on HepG2 [17], 24.97%; in [4], 37.8%; in series [5] it was 0%; in series [6] it was 16.5%; in the series on HepG2 [18] it was 45.63%. The Activity in series [8] turned out to be 91.2%; in series [10], 1.1%; in series [11], 23.4%; in series [12] it was 3.1%; in [14] it was 51.7%; in series [15] it was 51.9%. Besides, the Activity in the series on HepG2 [21] was 29.4%. For the same compound, the “Ratio IC50” value with HCT-116 [19] and in the series with HepG2 [20] was over 10 each time.

On to `COc1cc(/C=C/C(=O)CC(=O)/C=C/c2ccc(O)c(OC)c2)ccc1O` [CURCUMIN], for which the negative logarithm of the IC50 (pIC50) in the series on A549 was 4.49; in [2] it was under 4.00; in the series on HCT-116 [7], 4.38; in the series with HepG2 [9] it was 4.10; with SGC-7901 it was 4.54; in series [16], 4.58. Besides, the Activity in series [3] was 2.4%; in the series with HepG2 [17] it was 50.2%; in series [4], 22.2%; in [5] it was 4.6%; in series [6], 13.7%; with HepG2 [18], 29.33%. In addition, the Activity was 87.2% in series [8]; 0.3% in series [10]; 23.1% in [11]; 5.8% in series [12]; 42% in [14]; 45% in series [15]. Moreover, the Activity with HepG2 [21] was 20.46%.

In [22], `CN(C)Cc1cc(/C=C2\CCC/C(=C\c3ccc(O)c(CN(C)C)c3)C2=O)ccc1O.Cl.Cl` showed a solubility of 303 mg/mL.

Consider `CN(C)Cc1cc(/C=C2\CCC/C(=C\c3cc(CN(C)C)c(O)c(CN(C)C)c3)C2=O)ccc1O`, for which the pIC50 is 4.45 in the series on A549; 4.18 in [2]; 4.19 with HCT-116 [7]; 4.31 with HepG2 [9]; 4.34 with SGC-7901; 5.70 in series [16]. In addition, the Activity in [3] was determined as 54.5%; in series [4], 38.7%; in series [5] it was 13.4%; in series [6], 36.5%; in series [8] it was 90.3%; in [10] it was 25.9%. The Activity in series [11] was determined as 66.6%; in [12], 21.3%; in series [14], 85.7%; in series [15], 52.3%.

In the case of `COc1cc(/C=C/C(=O)CC(=O)/C=C/c2ccc(O)c(C[N+](C)(C)C)c2)ccc1O`, the pIC50 in the series on HepG2 [9] is 3.90; with SGC-7901, 3.49.

For the compound `COc1cc(/C=C2\CC/C(=C\c3cc(CN(C)C)c(O)c(OC)c3)C2=O)cc(CN(C)C)c1O`, the pIC50 was 4.25 in series [2], 4.61 in the series on HCT-116 [7], 4.34 in the series with HepG2 [9] and 5.74 in series [16]. The Activity in [3] came to 47.9%; in series [4] it was 48%; in series [5], 8.6%; in [6] it was 35.3%; in [8], 88.6%; in series [10], 38.6%. Also, the Activity was 50.9% in [11], 12.8% in series [12], 82% in series [14] and 58.6% in [15].

For `CN(C)Cc1cc(/C=C/C(=O)/C=C/c2ccc(O)c(CN(C)C)c2)ccc1O.Cl.Cl`, in [22], the solubility is 368 mg/mL.

Regarding `CN(C)Cc1cc(/C=C2\CCC/C(=C\c3ccc(O)c(CN(C)C)c3)C2=O)ccc1O`, the Stability result in [1] and in series [13] was “Stable” each time.
